ChEMBL document CHEMBL1131800, “Novel carbonic anhydrase isozymes I, II and IV activators incorporating sulfonyl-histamino moieties” (Bioorg Med Chem Lett, 1999)

Tests used:
[1] = target: T1, Carbonic anhydrase 4 (Bos taurus) (UniProt Q95323); test: In vitro […] activity against bovine carbonic anhydrase IV (bCA IV) purified from lung microsomes.
T1 sequence (whole entry): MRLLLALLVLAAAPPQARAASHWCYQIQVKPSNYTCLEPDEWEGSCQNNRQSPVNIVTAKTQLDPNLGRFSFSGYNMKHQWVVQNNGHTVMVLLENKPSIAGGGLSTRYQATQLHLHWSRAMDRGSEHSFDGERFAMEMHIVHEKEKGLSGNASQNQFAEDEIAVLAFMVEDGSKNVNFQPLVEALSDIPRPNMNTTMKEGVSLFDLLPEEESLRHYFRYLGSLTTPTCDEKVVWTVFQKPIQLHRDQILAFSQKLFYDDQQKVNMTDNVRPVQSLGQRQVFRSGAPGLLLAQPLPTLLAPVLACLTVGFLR
Method in brief: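 Bovine lung microsomal CA IV (31 nM) was preincubated 10 min at room temperature with activator, then assayed by the esterase method. 4-Nitrophenolate formation was measured at pH 7.40 (ε 18,400 M-1·cm-1), minus the uncatalysed rate. Activator came from a 1 mM aqueous stock diluted to 0.1 nM. Ka is the mean of ≥3 runs.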

[2] = target: Carbonic anhydrase 1 (Homo sapiens) (UniProt P00915); test: In vitro binding affinity against human carbonic anhydrase I (hCA-I human cloned isozyme).
Method in brief: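 Human cloned CA I (12 nM) preincubated 10 min at room temperature with activator, then esterase assay on 4-nitrophenyl ester hydrolysis. Read-out was 4-nitrophenolate (ε 18,400 M-1·cm-1) at pH 7.40, with nonenzymatic rate subtracted. Activator stock was 1 mM in distilled-deionized water, diluted down to 0.1 nM. Ka is the mean of ≥3 determinations.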

[3] = target: Carbonic anhydrase 2 (Homo sapiens) (UniProt P00918); test: In vitro binding affinity against human carbonic anhydrase II (hCA-II human cloned isozyme).
Method in brief: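 Human cloned CA II (3.5 nM) preincubated 10 min at room temperature with activator, then esterase assay following 4-nitrophenolate formation (ε 18,400 M-1·cm-1) at pH 7.40. Nonenzymatic hydrolysis was subtracted. Activator was diluted in water from a 1 mM stock down to 0.1 nM. Activation constant Ka is the mean of at least three determinations.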

Sequence of Carbonic anhydrase 1 (Homo sapiens) (P00915 2-261 limits assumed): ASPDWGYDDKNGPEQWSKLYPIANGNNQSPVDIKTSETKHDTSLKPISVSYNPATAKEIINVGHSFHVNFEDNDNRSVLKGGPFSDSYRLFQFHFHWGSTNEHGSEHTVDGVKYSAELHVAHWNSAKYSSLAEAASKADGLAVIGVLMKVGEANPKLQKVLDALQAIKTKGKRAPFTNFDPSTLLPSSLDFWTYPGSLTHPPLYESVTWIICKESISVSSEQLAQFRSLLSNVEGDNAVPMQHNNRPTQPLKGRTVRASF

Ka [1] [µM] | Ka [2] [µM] | Ka [3] [µM] | SMILES
1.8 | 0.14 | 10 | O=[N+]([O-])c1ccc(S(=O)(=O)NCCc2c[nH]cn2)cc1
0.15 | 0.013 | 1.2 | O=S(=O)(NCCc1c[nH]cn1)C(F)(F)F
0.03 | 0.007 | 0.5 | O=S(=O)(NCCc1c[nH]cn1)C(F)(F)C(F)(F)C(F)(F)C(F)(F)C(F)(F)C(F)(F)C(F)(F)C(F)(F)F
1.1 | 0.09 | 5 | O=S(=O)(NCCc1c[nH]cn1)c1cccs1
0.1 | 0.08 | 5 | O=S(=O)(NCCc1c[nH]cn1)c1cc(Cl)ccc1Cl
7 | 0.24 | 28 | Cc1ccc(S(=O)(=O)NCCc2c[nH]cn2)cc1
2.4 | 0.11 | 12 | O=S(=O)(NCCc1c[nH]cn1)c1ccc(F)cc1
5.4 | 0.18 | 34 | O=S(=O)(Cc1ccccc1)NCCc1c[nH]cn1
1.4 | 0.12 | 6 | O=[N+]([O-])c1ccc(S(=O)(=O)NCCc2c[nH]cn2)cc1Cl
3.2 | 0.08 | 10 | O=S(=O)(NCCc1c[nH]cn1)c1ccc(I)cc1
5.3 | 0.15 | 13 | CN(C)S(=O)(=O)NCCc1c[nH]cn1
41 | 2 | 125 | NCCc1c[nH]cn1
2.5 | 0.1 | 13 | O=S(=O)(NCCc1c[nH]cn1)c1ccc(Cl)cc1
3.6 | 0.26 | 10 | O=S(=O)(NCCc1c[nH]cn1)c1cccc2ccccc12
3.2 | 0.28 | 9 | CN(C)c1cccc2c(S(=O)(=O)NCCc3c[nH]cn3)cccc12
5 | 0.21 | 30 | O=S(=O)(NCCc1c[nH]cn1)c1ccccc1
0.05 | 0.01 | 0.9 | O=S(=O)(NCCc1c[nH]cn1)C(F)(F)C(F)(F)C(F)(F)C(F)(F)F
4.1 | 0.13 | 14 | Nc1ccc(S(=O)(=O)NCCc2c[nH]cn2)cc1
3.5 | 0.24 | 9 | O=S(=O)(NCCc1c[nH]cn1)c1ccc2ccccc2c1
5.4 | 0.17 | 15 | CC1(C)C2CCC1(CS(=O)(=O)NCCc1c[nH]cn1)C(=O)C2 (stereo unspecified)
0.04 | 0.006 | 0.1 | O=S(=O)(NCCc1c[nH]cn1)c1c(F)c(F)c(F)c(F)c1F
1.5 | 0.12 | 9 | O=[N+]([O-])c1cccc(S(=O)(=O)NCCc2c[nH]cn2)c1
3 | 0.09 | 10 | O=S(=O)(NCCc1c[nH]cn1)c1ccc(Br)cc1
5.9 | 0.25 | 35 | Cc1cc(C)c(S(=O)(=O)NCCc2c[nH]cn2)c(C)c1
0.09 | 0.1 | 7 | O=S(=O)(NCCc1c[nH]cn1)c1cc(Cl)cc(Cl)c1O
6.5 | 0.2 | 22 | COc1ccc(S(=O)(=O)NCCc2c[nH]cn2)cc1
0.1 | 0.05 | 0.3 | O=C(O)c1c(Br)c(Br)c(Br)c(Br)c1S(=O)(=O)NCCc1c[nH]cn1
1.6 | 0.13 | 8 | O=[N+]([O-])c1ccccc1S(=O)(=O)NCCc1c[nH]cn1

SMILES | Ka [1] [µM] | Ka [2] [µM] | Ka [3] [µM]
Cc1ccc(S(=O)(=O)NC(=O)NCCc2c[nH]cn2)cc1 | 0.02 | 0.005 | 0.1
O=C(O)c1ccc(S(=O)(=O)NCCc2c[nH]cn2)cc1 | 0.1 | 0.06 | 0.8
Cc1ccccc1S(=O)(=O)NC(=O)NCCc1c[nH]cn1 | 0.03 | 0.006 | 0.15
O=C(NCCc1c[nH]cn1)NS(=O)(=O)c1ccc(Cl)cc1 | 0.01 | 0.003 | 0.08
O=S(=O)(NCCc1c[nH]cn1)C(Cl)(Cl)Cl | 3.6 | 0.018 | 13
O=C(O)c1cccc(S(=O)(=O)NCCc2c[nH]cn2)c1 | 0.07 | 0.05 | 0.5
O=C(NCCc1c[nH]cn1)NS(=O)(=O)c1ccc(F)cc1 | 0.02 | 0.004 | 0.09
O=C(O)c1ccccc1S(=O)(=O)NCCc1c[nH]cn1 | 0.12 | 0.06 | 1.2
CC(=O)Nc1ccc(S(=O)(=O)NCCc2c[nH]cn2)cc1 | 6 | 0.21 | 20
